Test results from paper PMC10073089 (European Journal of Medicinal Chemistry, 2023).

Legend:
[1] = Pharmacokinetic study in ICR; assay type: in vivo, mice; conditions: for improvement in plasma exposure (AUClast) compared to niclosamide: ICR (CD-1) mice, oral 30 mg/kg; for conversion of prodrug to parent compound 21: mice plasma after single-dose administration
Method in brief: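 Mice (N = 3 per group) fasted 12 h before dosing. Test compound given in DMSO/0.5% HMPC (5/95, v/v), 30 mg/kg orally or 2.5 mg/kg intravenously. Femoral-vein blood taken at 0.25, 0.5, 1, 2, 4, 8 and 24 h. […] analysed by LC-MS/MS for prodrug and parent. Mole correction applied for prodrug dosing; AUClast derived.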

[2] = Metabolic stability in human liver microsomes; assay type: in vitro ADME; conditions: pH 7.4
Method in brief: (§1)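 Microsomes at 0.33 mg/mL final in 0.1 M Tris pH 7.4 with 5 mM MgCl2, 0.01% DMSO and 0.005% BSA. Test compound at 1 μM final. Preincubated 10 min at 37 °C, then started with NADPH (1 mM final). Aliquots taken at 0, 7, 17, 30 and 60 min and quenched with cold methanol. After centrifugation, parent compound quantified by LC-MS/MS; half-life reported in min.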

[3] = Metabolic stability in mouse liver microsomes; assay type: in vitro ADME; conditions: pH 7.4
Method in brief: as §1

BECN1 = assay: Western blot assay, BECN1; assay type: cell-based; conditions: Vero-E6 cells
SKP2 = assay: Western blot assay, SKP2 level in Vero-E6 cells; assay type: cell-based; conditions: 16 h
Sub-acute toxicity study = assay type: in vivo, ICR mice
Method in brief: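 Male mice of 18–20 g in four groups of ten: one control group and three oral groups at 50, 100 and 200 mg/kg, dosed once daily for ten days. Body weight, food intake and behaviour checked daily. Animals fasted before dissection. Heart, liver, spleen, lung, kidney and administration site collected for organ weight and histology.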

SMILES | improvement in plasma exposure (AUClast) compared to niclosamide [1] [fold] | half-life at 1 µM [2] [min] | half-life at 1 µM [3] [min] | levels of BECN1 (BECN1; 10 μM, vs control group) | level of SKP2 (SKP2) | conversion of prodrug to parent compound 21 [1] | further results
O=C(Nc1ccc(C(F)(F)F)cc1)c1cc(Cl)c(F)cc1O [Compound 19, 5-Chloro-4-fluoro-2-hydroxy-N-(4-(trifluoromethyl)phenyl)benzamide] | 3.19 |  |  |  |  |  | 
O=C(Nc1ccc(OC(F)(F)F)cc1)c1cc(Cl)c(F)cc1O [Compound 21, 5-Chloro-4-fluoro-2-hydroxy-N-(4-(trifluoromethoxy)phenyl)benzamide] | 10.84 | 120 | 22.6 | higher than the control group | reduced |  | levels of BECN1 (BECN1; 3 μM and 1 μM): slightly increased; tolerability (Sub-acute toxicity study; ICR mice, oral dosage up to 200 mg/kg, ten days): well tolerated; changes in body weight, organ weight, or tissue histology (Sub-acute toxicity study; male ICR mice, 50, 100, 200 mg/kg once a day for ten days): No significant changes; mortality (Sub-acute toxicity study; male ICR mice, 50, 100, 200 mg/kg once a day, 10 days observation): No mortality
CC(C)C(=O)Oc1cc(F)c(Cl)cc1C(=O)Nc1ccc(OC(F)(F)F)cc1 [Compound 24, 4-Chloro-5-fluoro-2-((4-(trifluoromethoxy)phenyl)carbamoyl)phenyl isobutyrate] |  |  |  |  |  | rapidly hydrolyze to compound 21 | 
CC(=O)Oc1cc(F)c(Cl)cc1C(=O)Nc1ccc(OC(F)(F)F)cc1 [Compound 25, 4-Chloro-5-fluoro-2-((4-(trifluoromethoxy)phenyl)carbamoyl)phenyl acetate] |  |  |  |  |  | rapidly hydrolyze to compound 21 | 
C[C@H](N)C(=O)Oc1cc(F)c(Cl)cc1C(=O)Nc1ccc(OC(F)(F)F)cc1.Cl [Compound 26, 4-Chloro-5-fluoro-2-((4-(trifluoromethoxy)phenyl)carbamoyl)phenyll-alaninate monohydrochloride] |  |  |  |  |  | barely transforms to parent compound 21 | 
O=C(Nc1ccc([N+](=O)[O-])cc1Cl)c1cc(Cl)ccc1O [NIC, niclosamide, reference compound] |  | 13.3 | 5.86 | higher than the control group | reduced |  | 
